Data as given in ChEMBL document CHEMBL1145417, “Cytotoxic clerodane diterpenoids from fruits of Casearia grewiifolia” (J Nat Prod, 2007).
≈ marks a conversion by molar mass, not a printed value. Calls of active or inactive are those of the source. The rule behind the calls is not given here.

How the values were obtained:
Type in all cases: functional, cell-based
[1] = (§1) Cytotoxicity against human BC1 cells
Outline: (§2)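 Colorimetric cytotoxicity assay following Skehan and co-workers' method. The cells were human KB (epidermoid carcinoma of the mouth), BC1 (breast cancer) and NCI-H187 (small cell lung cancer). Ellipticine and doxorubicin were the reference compounds.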

KB = assay: Cytotoxicity against human KB cells; outline: as §2
NCI-H187 = assay: Cytotoxicity against human NCI-H187 cells; outline: as §2
BC1 = assay: as §1; outline: as §2

COc1cccc2c1C(=O)c1c(O)c3c(c(O)c1C2=O)C[C@@](O)(C(=O)CO)C[C@@H]3O[C@H]1C[C@H](N)[C@H](O)[C@H](C)O1 [DOXORUBICIN]
IC50 [1]: 0.13 µg/mL (≈ 0.239 µM)
IC50 (KB): 0.23 µg/mL (≈ 0.423 µM)
IC50 (NCI-H187): 0.048 µg/mL (≈ 0.0883 µM)

Cc1c2ccncc2c(C)c2c1[nH]c1ccccc12 [ELLIPTECINE]
IC50 [1]: 0.13 µg/mL (≈ 0.528 µM)
IC50 (KB): 0.67 µg/mL (≈ 2.72 µM)

C=C/C(C)=C\C[C@]1(C)[C@H](C)C[C@H](O)[C@@]23C(=C[C@H](OC(=O)CCCCC)C[C@@H]12)[C@@H](OC)O[C@H]3OC(C)=O (relative stereo) [CASEARGREWINS J]
IC50 [1]: 0.99 µg/mL (≈ 1.96 µM)
Activity (KB): inactive
IC50 (NCI-H187): 1.22 µg/mL (≈ 2.42 µM)

C=C/C(C)=C\C[C@]1(C)[C@H](C)[C@@H](O)[C@H](O)[C@@]23C(=C[C@H](OC(=O)CCCCC)C[C@@H]12)[C@@H](OC)O[C@H]3OC(C)=O (relative stereo) [CASEARGREWINS K]
IC50 [1]: 3.4 µg/mL (≈ 6.53 µM)
Activity (KB): inactive
IC50 (NCI-H187): 5.11 µg/mL (≈ 9.81 µM)

C=C/C(C)=C\C[C@]1(C)[C@H](C)[C@@H](O)[C@H](O)[C@@]23C(=C[C@H](OC(=O)CC(C)C)C[C@@H]12)[C@@H](OC(C)=O)O[C@H]3OC(C)=O [ESCULENTIN B]
IC50 [1]: 0.17 µg/mL (≈ 0.318 µM)
Activity (KB): inactive
IC50 (NCI-H187): 0.68 µg/mL (≈ 1.27 µM)

C=C/C(C)=C\C[C@]1(C)[C@H](C)C[C@H](O)[C@@]23C(=C[C@H](OC(=O)CCCCC)C[C@@H]12)[C@@H](OC(C)=O)O[C@H]3OC(C)=O (relative stereo) [CASEARGREWINS I]
IC50 [1]: 0.36 µg/mL (≈ 0.676 µM)
IC50 (KB): 3.04 µg/mL (≈ 5.71 µM)
IC50 (NCI-H187): 0.33 µg/mL (≈ 0.62 µM)

C=C/C(C)=C\C[C@]1(C)[C@H](C)CC[C@@]23C(=C[C@H](OC(=O)CCC)C[C@@H]12)[C@@H](OC(C)=O)O[C@H]3OC(C)=O (relative stereo) [CASEARGREWINS E]
IC50 [1]: 0.91 µg/mL (≈ 1.86 µM)
IC50 (KB): 0.66 µg/mL (≈ 1.35 µM)
IC50 (NCI-H187): 0.15 µg/mL (≈ 0.307 µM)

C=C/C(C)=C\C[C@]1(C)[C@H](C)C[C@H](O)[C@@]23C(=C[C@H](OC(=O)CCC)C[C@@H]12)[C@@H](OC(C)=O)O[C@H]3OC(C)=O (relative stereo) [CASEARGREWINS F]
IC50 [1]: 0.2 µg/mL (≈ 0.396 µM)
Activity (KB): inactive
IC50 (NCI-H187): 4.72 µg/mL (≈ 9.35 µM)

C=C/C(C)=C\C[C@]1(C)[C@H](C)C[C@H](O)[C@@]23C(=C[C@H](OC(=O)CCC)C[C@@H]12)[C@@H](OC)O[C@H]3OC(C)=O (relative stereo) [CASEARGREWINS G]
IC50 [1]: 3.97 µg/mL (≈ 8.33 µM)
IC50 (KB): 0.67 µg/mL (≈ 1.41 µM)
IC50 (NCI-H187): 5.57 µg/mL (≈ 11.7 µM)

C=C/C(C)=C\C[C@]1(C)[C@H](C)C[C@H](O)[C@@]23C(=C[C@H](OC(=O)CC(C)C)C[C@@H]12)[C@@H](OC(C)=O)O[C@H]3OC(C)=O (relative stereo) [CASEARGREWINS L]
Activity (BC1): inactive
IC50 (KB): 6 µg/mL (≈ 11.6 µM)
IC50 (NCI-H187): 0.32 µg/mL (≈ 0.617 µM)

C=C/C(C)=C\C[C@]1(C)[C@H](C)CC[C@@]23C(=C[C@H](OC(=O)CCCCC)C[C@@H]12)[C@@H](OC(C)=O)O[C@H]3OC(C)=O (relative stereo) [CASEARGREWINS H]
IC50 [1]: 0.21 µg/mL (≈ 0.406 µM)
IC50 (KB): 0.88 µg/mL (≈ 1.7 µM)
IC50 (NCI-H187): 0.54 µg/mL (≈ 1.05 µM)
